Assay results taken from ChEMBL document CHEMBL4052710 (Bioorg Med Chem Lett, 2017).

Columns and labels:
A549 [1] = test: Growth inhibition of human A549 cells incubated for 72 hrs at 1 uM by CCK8 assay; type: functional; conditions: A549, 72 h, read-out: GI
Outline: (§1)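 CCK8 viability assay on a panel of human cancer cell lines, with an initial screen at fixed concentrations of 1 µM and 10 µM.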

[2] = biological target: Vascular endothelial growth factor receptor 2 (Homo sapiens, UniProt P35968); test: Inhibition of human VEGFR2 at 1 uM by enzymatic radiometric assay
Chain of Vascular endothelial growth factor receptor 2 (P35968 whole entry): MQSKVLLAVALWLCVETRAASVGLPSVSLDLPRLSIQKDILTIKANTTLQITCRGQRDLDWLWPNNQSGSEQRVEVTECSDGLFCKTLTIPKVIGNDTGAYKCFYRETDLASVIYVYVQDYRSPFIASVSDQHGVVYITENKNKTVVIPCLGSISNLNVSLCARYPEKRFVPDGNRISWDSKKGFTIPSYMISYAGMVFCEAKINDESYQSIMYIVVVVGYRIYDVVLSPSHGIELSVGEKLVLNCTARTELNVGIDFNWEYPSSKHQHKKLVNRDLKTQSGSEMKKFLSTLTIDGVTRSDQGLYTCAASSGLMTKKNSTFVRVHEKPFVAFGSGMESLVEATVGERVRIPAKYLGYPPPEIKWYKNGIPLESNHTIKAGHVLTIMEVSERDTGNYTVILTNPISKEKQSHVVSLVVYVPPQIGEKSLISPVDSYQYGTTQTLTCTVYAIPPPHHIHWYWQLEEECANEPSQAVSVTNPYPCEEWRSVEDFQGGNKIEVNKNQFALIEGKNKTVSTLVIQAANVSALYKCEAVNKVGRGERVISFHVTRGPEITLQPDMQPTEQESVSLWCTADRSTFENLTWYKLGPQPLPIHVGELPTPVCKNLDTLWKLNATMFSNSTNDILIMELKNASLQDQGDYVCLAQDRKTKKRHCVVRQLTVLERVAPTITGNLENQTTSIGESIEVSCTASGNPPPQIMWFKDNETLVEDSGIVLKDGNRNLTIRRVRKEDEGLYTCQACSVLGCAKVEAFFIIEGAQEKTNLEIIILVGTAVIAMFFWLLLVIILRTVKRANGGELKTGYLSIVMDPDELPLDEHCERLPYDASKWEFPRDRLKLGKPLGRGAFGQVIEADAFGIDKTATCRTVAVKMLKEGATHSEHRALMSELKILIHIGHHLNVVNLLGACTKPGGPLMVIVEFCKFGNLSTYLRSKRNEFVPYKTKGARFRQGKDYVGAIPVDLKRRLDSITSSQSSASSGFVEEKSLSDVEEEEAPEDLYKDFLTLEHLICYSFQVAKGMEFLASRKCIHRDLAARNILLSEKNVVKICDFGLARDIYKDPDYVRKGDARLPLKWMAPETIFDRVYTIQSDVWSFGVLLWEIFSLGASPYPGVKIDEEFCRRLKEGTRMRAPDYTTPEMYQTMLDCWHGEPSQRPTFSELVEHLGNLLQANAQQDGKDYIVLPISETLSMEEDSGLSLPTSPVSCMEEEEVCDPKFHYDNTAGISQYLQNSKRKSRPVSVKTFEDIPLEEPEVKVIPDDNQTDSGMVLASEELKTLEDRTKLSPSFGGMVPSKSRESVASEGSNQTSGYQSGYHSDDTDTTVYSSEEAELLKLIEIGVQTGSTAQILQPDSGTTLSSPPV

[3] = biological target: CDK4/Cyclin D3 (Homo sapiens) (UniProt P11802+P30281); test: Inhibition of human CDK4/CyclinD3 at 1 uM by enzymatic radiometric assay; type: protein-complex assay
Outline: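 Kinase panel run through the Eurofins KinaseProfiler, with compound at a fixed 1 µM. Values are means of two independent experiments.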

A549 [4] = test: Growth inhibition of human A549 cells incubated for 72 hrs at 10 uM by CCK8 assay; type: functional; conditions: A549, 72 h, read-out: GI; outline: as §1
OVCAR-5 [5] = test: Growth inhibition of human OVCAR5 cells incubated for 72 hrs at 1 uM by CCK8 assay; type: functional; conditions: OVCAR-5, 72 h, read-out: GI; outline: as §1
NCI-H1299 [6] = test: Growth inhibition of human H1299 cells incubated for 72 hrs at 10 uM by CCK8 assay; type: functional; conditions: NCI-H1299, 72 h, read-out: GI; outline: as §1
NCI-H460 [7] = test: Growth inhibition of human H460 cells incubated for 72 hrs at 1 uM by CCK8 assay; type: functional; conditions: NCI-H460, 72 h, read-out: GI; outline: as §1
OVCAR-5 [8] = test: Growth inhibition of human OVCAR5 cells incubated for 72 hrs at 10 uM by CCK8 assay; type: functional; conditions: OVCAR-5, 72 h, read-out: GI; outline: as §1
T47D [9] = test: Growth inhibition of human T47D cells incubated for 72 hrs at 1 uM by CCK8 assay; type: functional; conditions: read-out: GI; outline: as §1
NCI-H1299 [10] = test: Growth inhibition of human H1299 cells incubated for 72 hrs at 1 uM by CCK8 assay; type: functional; conditions: NCI-H1299, 72 h, read-out: GI; outline: as §1
SiHa [11] = test: Growth inhibition of human SiHa cells incubated for 72 hrs at 1 uM by CCK8 assay; type: functional; conditions: read-out: GI; outline: as §1
SiHa [12] = test: Growth inhibition of human SiHa cells incubated for 72 hrs at 10 uM by CCK8 assay; type: functional; conditions: read-out: GI; outline: as §1
T47D [13] = test: Growth inhibition of human T47D cells incubated for 72 hrs at 10 uM by CCK8 assay; type: functional; conditions: read-out: GI; outline: as §1
NCI-H460 [14] = test: Growth inhibition of human H460 cells incubated for 72 hrs at 10 uM by CCK8 assay; type: functional; conditions: NCI-H460, 72 h, read-out: GI; outline: as §1

Row | Structure (SMILES) | inhibition of growth at 1 µM (A549 [1]) [%] | inhibition [2] [%] | inhibition [3] [%] | inhibition of growth at 10 µM (A549 [4]) [%] | inhibition of growth at 1 µM (OVCAR-5 [5]) [%] | inhibition of growth at 10 µM (NCI-H1299 [6]) [%] | inhibition of growth at 1 µM (NCI-H460 [7]) [%] | inhibition of growth at 10 µM (OVCAR-5 [8]) [%] | inhibition of growth at 1 µM (T47D [9]) [%] | inhibition of growth at 1 µM (NCI-H1299 [10]) [%] | inhibition of growth at 1 µM (SiHa [11]) [%] | inhibition of growth at 10 µM (SiHa [12]) [%] | inhibition of growth at 10 µM (T47D [13]) [%] | inhibition of growth at 10 µM (NCI-H460 [14]) [%]
1 | CN(C)C(=O)c1cc2cnc(Nc3ccc(NC(=O)C4(C(=O)Nc5cccc(C#N)c5)CC4)cc3)nc2n1C1CCCC1 | 70.8 | 29 | 53 | 73.6 |  |  |  |  |  |  |  |  |  | 
2 | CN(C)C(=O)c1cc2cnc(Nc3ccc(NC(=O)C4(C(=O)Nc5cccc(Cl)c5)CC4)cc3)nc2n1C1CCCC1 | 8.3 | 15 | 44 | 90.7 | 15.5 | 84.1 | 44 | 88.1 | 39.3 | 47.9 | 16.2 | 97.3 | 92.6 | 101
3 | CN(C)C(=O)c1cc2cnc(Nc3ccc(NC(=O)C4(C(=O)Nc5ccc(F)cc5)CC4)cn3)nc2n1C1CCCC1 |  | -3 | 85 |  |  |  |  |  |  |  |  |  |  | 
4 | CN(C)C(=O)c1cc2cnc(Nc3ccc(NC(=O)C4(C(=O)Nc5ccc(C#N)cc5)CC4)cc3)nc2n1C1CCCC1 | 86.1 | 21 | 84 | 95 |  |  |  |  |  |  |  |  |  | 
5 | CN(C)C(=O)c1cc2cnc(Nc3ccc(NC(=O)C4(C(=O)Nc5ccccc5)CC4)cc3)nc2n1C1CCCC1 | 75 | 8 | 82 | 88.8 | 52.1 | 90.5 | 42.4 | 77.1 | 52.8 | 71.2 | 58 | 106 | 93.9 | 95.9
6 | CN(C)C(=O)c1cc2cnc(Nc3ccc(NC(=O)C4(C(=O)Nc5cccc(C(F)(F)F)c5)CC4)cc3)nc2n1C1CCCC1 | 15.7 | -10 | 26 | 89.2 |  |  |  |  | 9.7 |  |  |  | 92.7 | 
7 | Cc1cccc(NC(=O)C2(C(=O)Nc3ccc(Nc4ncc5cc(C(=O)N(C)C)n(C6CCCC6)c5n4)cc3)CC2)c1 | 35.2 | 5 | 66 | 86.1 |  |  |  |  | 45.7 |  |  |  | 95.3 | 
8 | CN(C)C(=O)c1cc2cnc(Nc3ccc(N4CCN(C(=O)C5(C(=O)Nc6ccc(F)cc6)CC5)CC4)cn3)nc2n1C1CCCC1 |  | -8 | 97 |  |  |  |  |  |  |  |  |  |  | 
9 | COc1ccc(NC(=O)C2(C(=O)Nc3ccc(Nc4ncc5cc(C(=O)N(C)C)n(C6CCCC6)c5n4)cc3)CC2)cc1 | 74.4 | 19 | 77 | 78.5 |  |  |  |  | 76.4 |  |  |  | 96.1 | 
10 | CN(C)C(=O)c1cc2cnc(Nc3ccc(NC(=O)C4(C(=O)Nc5cccc(Br)c5)CC4)cc3)nc2n1C1CCCC1 | 20.2 | 6 | 72 | 92.2 | 0.04 | 77.5 |  | 89.6 | 29.1 | 46.6 | 13.9 | 92.5 | 94.6 | 
11 | COC(=O)c1cccc(NC(=O)C2(C(=O)Nc3ccc(Nc4ncc5cc(C(=O)N(C)C)n(C6CCCC6)c5n4)cc3)CC2)c1 | 10.5 | -7 | 76 | 91 |  |  |  |  |  |  |  |  |  | 
12 | COc1cccc(NC(=O)C2(C(=O)Nc3ccc(Nc4ncc5cc(C(=O)N(C)C)n(C6CCCC6)c5n4)cc3)CC2)c1 | 77.2 | -2 | 66 | 96 |  |  |  |  | 56.3 |  |  |  | 93.5 | 
13 | Cc1ccc(NC(=O)C2(C(=O)Nc3ccc(Nc4ncc5cc(C(=O)N(C)C)n(C6CCCC6)c5n4)cc3)CC2)cc1 | 40.2 | 9 | 62 | 90.6 |  | 84.5 |  | 80.6 | 47.9 |  | 37 | 104 | 99.6 | 
14 | CN(C)C(=O)c1cc2cnc(Nc3ccc(NC(=O)C4(C(=O)Nc5ccc(C(F)(F)F)cc5)CC4)cc3)nc2n1C1CCCC1 | -25.3 | 1 | 32 | 87.9 |  |  |  |  | 29.6 |  |  |  | 94.9 | 
15 | CN(C)C(=O)c1cc2cnc(Nc3ccc(NC(=O)C4(C(=O)Nc5ccc(Cl)cc5)CC4)cc3)nc2n1C1CCCC1 | 24.7 | 5 | 65 | 100 | 8.1 | 88.6 | 21.3 | 85.3 | 22.8 | 52.2 | -0.8 |  | 95 | 95.7
16 | CN(C)C(=O)c1cc2cnc(Nc3ccc(NC(=O)C4(C(=O)Nc5cccc(F)c5)CC4)cc3)nc2n1C1CCCC1 | 33.2 | 7 | 61 | 91.8 | 26.3 | 87 | 45.1 | 85.6 | -3.2 | 64.2 | 29.7 | 107 | -0.4 | 98.8
17 | CN(C)C(=O)c1cc2cnc(Nc3ccc(NC(=O)C4(C(=O)Nc5ccc(Br)cc5)CC4)cc3)nc2n1C1CCCC1 | -6.6 | 26 | 48 | 90.3 | 13.7 | 76.9 | 31.5 | 87.8 | 21.1 | 27.6 | 23.2 | 98.8 | 94.3 | 96.4
18 | COC(=O)c1ccc(NC(=O)C2(C(=O)Nc3ccc(Nc4ncc5cc(C(=O)N(C)C)n(C6CCCC6)c5n4)cc3)CC2)cc1 | 77.1 | 2 | 77 | 92 |  |  |  |  |  |  |  |  |  | 
